Screens from PubChem BioAssay.
Yeast life ext – extends the lifespan of yeast | S. cerevisiae growth with nicotinamide, OD615; deaD strain in restrictive glucose medium | inhibition of the nicotinamide effect, % at 10 µM | 0.68% of 130,000 active;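 active means inhibition above a set limit, placed 3 SD over the median of all compounds, cut at about 26% in these data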
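Test system – modified budding yeast, DeaD strain · Compound – single dose 10 µM compound, 0.25% DMSO · Times – culture preincubation 4 h, compound exposure 48 h, both 30 °C · Detection – optical density (absorbance) at 615 nm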
Measles CPE – protection of cells from measles virus. Measles virus-infected cells, CPE protection, absorbance. protection (pct of control), % at 4 µM. 1.5% of 140,000 active. AID 841; in the data active means protection mostly above about 24%, no sharp cut-off; inactive means mostly below about 26%
WT yeast gro inh – growth inhibition of WT yeast, mitochondrial fusion screen; mitochondrial fusion phenotypic screen, WT strain; inhibition, % at 10 µM; 2.1% of 190,000 active; AID 1362; in the data active means inhibition above about 58%; tested in S. cerevisiae
RAM network inh – inhibitors of the yeast RAM network | S. cerevisiae dse1pr::URA3 reporter, 5-FOA growth OD615, 2 d; analog-sensitive cbk1-as2 kinase mutant strain | inhibition, % at 50 µM | 1.8% of 190,000 active;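 active means inhibition above a set limit, 3 SD over mean compound inhibition, cut at about 8.4% in these data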;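 further: inhibition rescues growth on 5-FOA so higher OD means more RAM inhibition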
DAT uptake mod – human DAT dopamine uptake with cocaine, either direction. AID 449768. B-score at 10 µM. 1.3% of 110,000 active. LLC-PK1 hDAT cells, [14C]-dopamine uptake with cocaine IC80; actives deviate in either direction;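 active means Z score or B-score, a plate-position-corrected score, falls beyond the plate's 99.7% confidence bounds, in either direction; inactive means both scores lie inside the 99.7% bounds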
Target sequence (Q01959 whole entry, looked up): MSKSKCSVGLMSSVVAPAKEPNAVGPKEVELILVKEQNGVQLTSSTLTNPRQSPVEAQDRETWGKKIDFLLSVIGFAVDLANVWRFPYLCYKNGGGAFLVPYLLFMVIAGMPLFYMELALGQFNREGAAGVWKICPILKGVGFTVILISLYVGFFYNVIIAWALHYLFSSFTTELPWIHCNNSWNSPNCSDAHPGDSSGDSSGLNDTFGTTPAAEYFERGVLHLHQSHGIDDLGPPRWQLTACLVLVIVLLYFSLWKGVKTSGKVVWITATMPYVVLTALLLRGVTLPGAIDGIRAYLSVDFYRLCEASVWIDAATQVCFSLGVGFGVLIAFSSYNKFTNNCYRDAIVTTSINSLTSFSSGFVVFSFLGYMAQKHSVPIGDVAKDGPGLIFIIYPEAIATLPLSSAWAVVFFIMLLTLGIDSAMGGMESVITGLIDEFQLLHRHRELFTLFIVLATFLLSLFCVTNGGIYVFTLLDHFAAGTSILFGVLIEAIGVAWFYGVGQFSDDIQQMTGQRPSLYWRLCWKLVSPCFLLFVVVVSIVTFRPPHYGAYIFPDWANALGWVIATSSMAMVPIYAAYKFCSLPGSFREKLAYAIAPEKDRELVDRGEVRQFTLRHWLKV
Yeast growth inh – reduces growth of yeast BB579 in restrictive medium | AID 804 | 0.51% of 140,000 active | inhibition, % at 10 µM | S. cerevisiae BB579 growth, OD615, 48 h;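 active means inhibition above a set limit, 3 SD over the mean compound inhibition, cut at about 44% in these data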
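Test system: DeaD yeast strain BB579 / Buffer or medium: restrictive glucose-based CSMM-D medium / Doses: single 10 µM dose / Schedule: 4 h cell preincubation, 48 h compound exposure, 30 °C humidified / Technique: culture absorbance at 615 nm / Controls: amphotericin B positive control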
Hits are given with their value. Shown are actives, neighbours in structure and some others; about 6.1% of the full set was active somewhere.

CC(C)(C)N(Cc1ccccc1)C(=O)CSc1nnc(CNc2ccc(F)cc2)o1 was read as Yeast life ext inactive, Measles CPE inactive, WT yeast gro inh inactive, RAM network inh 8.6, DAT uptake mod inactive and Yeast growth inh inactive.
`CC(=O)c1c(C)[nH]c(C(=O)OC2CCCCC2=O)c1C` (stereo unspecified) gave Yeast life ext 142, Measles CPE inactive, WT yeast gro inh inactive, RAM network inh inactive, DAT uptake mod inactive and Yeast growth inh inactive.
For CCN(CC)S(=O)(=O)c1ccc(C)c(NC(=S)Nc2cccc(S(=O)(=O)N3CCCCCC3)c2)c1 the results were Yeast life ext inactive, Measles CPE inactive, WT yeast gro inh inactive, RAM network inh 9.0 and Yeast growth inh inactive.
CNC(=S)N/N=C1\CC(c2ccccc2)Oc2ccccc21 (stereo unspecified) was read as WT yeast gro inh inactive and RAM network inh inactive.
Cc1ccccc1NC(=O)CSCC(=O)Nc1ccccc1C was read as Yeast life ext inactive, Measles CPE inactive, WT yeast gro inh inactive, RAM network inh inactive, DAT uptake mod inactive and Yeast growth inh inactive.
`CC(C)OC(=O)c1cc2c(ccn2C)n1CC(=O)N(Cc1ccccc1)c1ccc(F)cc1` gave Yeast life ext inactive, Measles CPE 56.2, WT yeast gro inh inactive, RAM network inh inactive and Yeast growth inh inactive.
Screening CCN1CCN(c2cc(C)c3cc(NC(=S)N(CC)CC)ccc3n2)CC1 returned WT yeast gro inh inactive and RAM network inh inactive.
Screening Cc1ccc(N2NC(=O)/C(=C\c3cc4c(cc3[N+](=O)[O-])OCO4)C2=O)cc1C returned Yeast life ext 49, Measles CPE inactive, WT yeast gro inh inactive, RAM network inh inactive and Yeast growth inh inactive.
Screening CC1=C(/C=C/C(C)=C/C=C/C(C)=C\C(=O)O)C(C)(C)CCC1 returned DAT uptake mod inactive.
`CC(C)N(C(=O)COC(=O)[C@H](C)NC(N)=O)c1ccccc1` gave WT yeast gro inh inactive and RAM network inh inactive.
`C/C(N)=C(/C#N)C(=O)CSc1nnnn1-c1ccccc1` gave Yeast life ext inactive, Measles CPE inactive, WT yeast gro inh 94, RAM network inh inactive, DAT uptake mod inactive and Yeast growth inh inactive.
For CNC(=S)NNC(=O)c1noc(C)c1C(=O)N1CCN(C(c2ccccc2)c2ccccc2)CC1 the results were WT yeast gro inh inactive and RAM network inh inactive.
For COc1cc([N+](=O)[O-])cc2cc(C(=O)N3CCN=C3c3ccccc3)c(=O)oc12 the results were WT yeast gro inh inactive and RAM network inh 8.9.
Screening Clc1cccc(CSc2nnc(-c3c[nH]c4ccccc34)o2)c1 returned Yeast life ext inactive, Measles CPE inactive, WT yeast gro inh inactive, RAM network inh 10, DAT uptake mod inactive and Yeast growth inh inactive.
COc1ccc(CN(C)C(=S)Nc2ccc(Cl)cc2)cc1 was read as WT yeast gro inh inactive and RAM network inh inactive.
NC(=O)C1(N2CCCCC2)CCN(C(=O)CSc2nc3ccccc3[nH]2)CC1 was read as Measles CPE 41, WT yeast gro inh inactive, RAM network inh inactive, DAT uptake mod inactive and Yeast growth inh inactive.
`COCCCNC(=O)c1cccs1` gave Yeast life ext inactive, Measles CPE inactive, WT yeast gro inh inactive, RAM network inh inactive, DAT uptake mod 2.7 and Yeast growth inh inactive.
Screening CN1CCN(C(=O)CN(c2cc(C(F)(F)F)ccc2Cl)S(C)(=O)=O)CC1 returned Yeast life ext inactive, Measles CPE inactive, WT yeast gro inh inactive, RAM network inh inactive, DAT uptake mod inactive and Yeast growth inh inactive.
`O=c1c2ccccc2sn1-c1cc(S(=O)(=O)N2CCOCC2)ccc1N1CCCC1` gave Yeast life ext inactive, Measles CPE inactive, WT yeast gro inh inactive, RAM network inh inactive, DAT uptake mod inactive and Yeast growth inh inactive.
`COc1ccccc1-n1c(C)nc2cc(C(=O)NCCN3CCOCC3)ccc21` gave WT yeast gro inh inactive and RAM network inh inactive.
For CC1(C)CC(=O)C(=Cc2cn(CCC#N)nc2-c2ccc(Cl)cc2)C(=O)C1 the results were Yeast life ext 38.8, Measles CPE inactive, WT yeast gro inh inactive, RAM network inh inactive and Yeast growth inh inactive.
`Cc1cc(C)cc(N(CCC(=O)O)S(=O)(=O)c2ccc3ccccc3c2)c1` gave Yeast life ext 33, Measles CPE inactive, WT yeast gro inh inactive, RAM network inh inactive and Yeast growth inh inactive.
For C/C(=N\NC(=O)C1CCCN(S(=O)(=O)c2ccccc2)C1)c1cccnc1 (stereo unspecified) the results were Yeast life ext inactive, Measles CPE inactive, WT yeast gro inh inactive, RAM network inh inactive, DAT uptake mod 2.4 and Yeast growth inh inactive.
